Measurements published in ChEMBL document CHEMBL2321794, “Evaluation of difluoromethyl ketones as agonists of the γ-aminobutyric acid type B (GABAB) receptor” (J Med Chem, 2013).
Activity calls are given as the source filed them. The rule behind the calls is not given here.

Tests used:
Mus musculus [1] = assay: Anxiolytic activity in high alcohol preferring-2 mouse assessed as reduction of startle response under noise alone condition at 12.5 mg/kg, ip treated 25 mins prior to test; assay type: functional, organism-based; design: dose 12.5 mg/kg
Procedure, shortened: (§1)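 Experimentally naive HAP2 mice (16 male, 16 female, 316–332 days old). Given ip at 10 mL/kg in 10% DMSO/45% (w/v) 2-hydroxypropyl-β-cyclodextrin in distilled water, 25 min before the test. Conditioning 24 h prior: 40 trials of 30 s, 7 W light paired with 0.5 s, 0.8 mA foot shock at 2 min intervals. Startle force in grams excluding body weight, 70–71 dB background, sexes pooled.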

Mus musculus [2] = assay: Anxiolytic activity in high alcohol preferring-2 mouse assessed as reduction of startle response under light and noise condition at 12.5 mg/kg, ip treated 25 mins prior to test; assay type: functional, organism-based; design: dose 12.5 mg/kg; procedure, shortened: as §1
[3] = target: GABA-A receptor; alpha-1/beta-2/gamma-2 (Rattus norvegicus, UniProt P18508+P62813+P63138); assay: Agonist activity at rat GABA-A alpha1beta2gamma2 receptor expressed in human TSA201 cells by whole cell voltage-clamp method; assay type: cell-based
Chain of GABA-A receptor; alpha-1/beta-2/gamma-2 (P18508 whole entry): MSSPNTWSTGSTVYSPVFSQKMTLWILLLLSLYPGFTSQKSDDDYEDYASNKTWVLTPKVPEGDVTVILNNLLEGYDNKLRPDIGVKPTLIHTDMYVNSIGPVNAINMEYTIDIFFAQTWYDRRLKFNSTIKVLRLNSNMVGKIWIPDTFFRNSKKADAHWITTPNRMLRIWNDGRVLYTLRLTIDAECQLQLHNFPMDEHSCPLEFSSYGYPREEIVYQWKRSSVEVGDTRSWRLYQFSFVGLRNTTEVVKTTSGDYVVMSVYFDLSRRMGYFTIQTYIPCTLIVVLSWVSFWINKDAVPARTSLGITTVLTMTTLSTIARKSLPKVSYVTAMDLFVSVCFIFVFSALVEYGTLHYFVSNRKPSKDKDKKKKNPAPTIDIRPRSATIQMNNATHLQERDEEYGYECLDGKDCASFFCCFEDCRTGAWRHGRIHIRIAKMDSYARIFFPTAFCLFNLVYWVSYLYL
Chain of GABA-A receptor; alpha-1/beta-2/gamma-2 (P62813 whole entry): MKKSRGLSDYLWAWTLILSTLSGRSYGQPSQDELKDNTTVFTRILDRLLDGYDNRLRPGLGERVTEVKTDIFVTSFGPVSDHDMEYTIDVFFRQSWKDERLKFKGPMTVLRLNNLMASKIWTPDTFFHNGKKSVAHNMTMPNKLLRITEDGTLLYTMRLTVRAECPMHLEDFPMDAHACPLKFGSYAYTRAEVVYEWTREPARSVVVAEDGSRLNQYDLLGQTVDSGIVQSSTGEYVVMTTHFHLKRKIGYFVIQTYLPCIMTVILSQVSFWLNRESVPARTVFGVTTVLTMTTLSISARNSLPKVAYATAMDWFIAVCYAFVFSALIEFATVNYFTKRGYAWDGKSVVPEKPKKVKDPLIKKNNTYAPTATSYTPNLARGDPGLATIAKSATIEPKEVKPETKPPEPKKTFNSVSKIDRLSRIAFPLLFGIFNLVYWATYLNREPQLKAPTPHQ
Chain of GABA-A receptor; alpha-1/beta-2/gamma-2 (P63138 whole entry): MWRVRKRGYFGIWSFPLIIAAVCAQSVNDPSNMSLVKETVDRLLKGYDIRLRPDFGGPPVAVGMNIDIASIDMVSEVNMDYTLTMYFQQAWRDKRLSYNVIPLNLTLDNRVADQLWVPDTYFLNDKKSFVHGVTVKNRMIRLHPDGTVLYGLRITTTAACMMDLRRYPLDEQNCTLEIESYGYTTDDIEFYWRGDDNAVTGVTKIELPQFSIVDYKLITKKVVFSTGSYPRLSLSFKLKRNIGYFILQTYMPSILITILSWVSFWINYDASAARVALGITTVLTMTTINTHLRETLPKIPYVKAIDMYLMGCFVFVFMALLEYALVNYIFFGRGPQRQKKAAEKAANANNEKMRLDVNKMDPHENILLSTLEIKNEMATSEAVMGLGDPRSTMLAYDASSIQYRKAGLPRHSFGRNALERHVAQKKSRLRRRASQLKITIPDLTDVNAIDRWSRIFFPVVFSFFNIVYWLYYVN
Procedure, shortened: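 Whole-cell voltage clamp at rt, holding potential −60 mV, in tsA201 cells transiently transfected (calcium phosphate) with rat α1, β2, γ2s subunits plus GFP (1:1:5:1); recorded the day after replating. Compounds applied at 100 μM via gap-free protocol; currents compared with response to 100 μM GABA. Intracellular NMDG-Cl/CsCl pH 7.2; extracellular NaCl/HEPES pH 7.4; 1 kHz filtering and sampling.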

GABA-B receptor = GABA-B receptor (Homo sapiens, UniProt O75899+Q9UBS5); assay: Agonist activity at human GABA-B B1/B2 receptor expressed in HEK293 cells assessed as inhibition of forskolin-stimulated cAMP accumulation after 3 hrs by luciferase reporter gene assay; assay type: functional, cell-based
Chain of GABA-B receptor (Q9UBS5 whole entry): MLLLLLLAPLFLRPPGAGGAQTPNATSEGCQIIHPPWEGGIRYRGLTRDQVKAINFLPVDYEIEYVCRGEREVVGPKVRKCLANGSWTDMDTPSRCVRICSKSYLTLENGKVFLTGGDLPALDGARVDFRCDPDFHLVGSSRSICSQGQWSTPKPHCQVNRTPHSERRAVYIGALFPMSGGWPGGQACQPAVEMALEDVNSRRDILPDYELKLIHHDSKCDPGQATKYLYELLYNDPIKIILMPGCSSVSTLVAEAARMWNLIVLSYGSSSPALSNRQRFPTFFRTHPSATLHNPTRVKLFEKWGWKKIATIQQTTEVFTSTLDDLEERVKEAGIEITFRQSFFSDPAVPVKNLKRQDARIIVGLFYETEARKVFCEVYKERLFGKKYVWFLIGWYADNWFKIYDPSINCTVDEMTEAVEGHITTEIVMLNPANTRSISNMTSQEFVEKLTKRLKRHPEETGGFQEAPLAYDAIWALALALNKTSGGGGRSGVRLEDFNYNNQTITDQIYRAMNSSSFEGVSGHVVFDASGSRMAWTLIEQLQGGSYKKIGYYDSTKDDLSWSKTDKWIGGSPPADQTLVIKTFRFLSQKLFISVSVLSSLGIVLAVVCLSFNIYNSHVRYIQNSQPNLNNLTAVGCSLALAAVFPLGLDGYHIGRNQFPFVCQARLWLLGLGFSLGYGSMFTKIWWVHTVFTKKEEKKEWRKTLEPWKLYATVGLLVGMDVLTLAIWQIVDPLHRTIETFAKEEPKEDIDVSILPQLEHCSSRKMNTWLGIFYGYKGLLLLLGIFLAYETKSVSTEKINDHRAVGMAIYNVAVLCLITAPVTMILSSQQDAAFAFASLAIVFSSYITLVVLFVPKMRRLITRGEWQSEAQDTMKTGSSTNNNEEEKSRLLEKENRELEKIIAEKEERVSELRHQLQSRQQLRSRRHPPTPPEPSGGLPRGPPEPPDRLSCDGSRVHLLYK
Chain of GABA-B receptor (O75899 whole entry): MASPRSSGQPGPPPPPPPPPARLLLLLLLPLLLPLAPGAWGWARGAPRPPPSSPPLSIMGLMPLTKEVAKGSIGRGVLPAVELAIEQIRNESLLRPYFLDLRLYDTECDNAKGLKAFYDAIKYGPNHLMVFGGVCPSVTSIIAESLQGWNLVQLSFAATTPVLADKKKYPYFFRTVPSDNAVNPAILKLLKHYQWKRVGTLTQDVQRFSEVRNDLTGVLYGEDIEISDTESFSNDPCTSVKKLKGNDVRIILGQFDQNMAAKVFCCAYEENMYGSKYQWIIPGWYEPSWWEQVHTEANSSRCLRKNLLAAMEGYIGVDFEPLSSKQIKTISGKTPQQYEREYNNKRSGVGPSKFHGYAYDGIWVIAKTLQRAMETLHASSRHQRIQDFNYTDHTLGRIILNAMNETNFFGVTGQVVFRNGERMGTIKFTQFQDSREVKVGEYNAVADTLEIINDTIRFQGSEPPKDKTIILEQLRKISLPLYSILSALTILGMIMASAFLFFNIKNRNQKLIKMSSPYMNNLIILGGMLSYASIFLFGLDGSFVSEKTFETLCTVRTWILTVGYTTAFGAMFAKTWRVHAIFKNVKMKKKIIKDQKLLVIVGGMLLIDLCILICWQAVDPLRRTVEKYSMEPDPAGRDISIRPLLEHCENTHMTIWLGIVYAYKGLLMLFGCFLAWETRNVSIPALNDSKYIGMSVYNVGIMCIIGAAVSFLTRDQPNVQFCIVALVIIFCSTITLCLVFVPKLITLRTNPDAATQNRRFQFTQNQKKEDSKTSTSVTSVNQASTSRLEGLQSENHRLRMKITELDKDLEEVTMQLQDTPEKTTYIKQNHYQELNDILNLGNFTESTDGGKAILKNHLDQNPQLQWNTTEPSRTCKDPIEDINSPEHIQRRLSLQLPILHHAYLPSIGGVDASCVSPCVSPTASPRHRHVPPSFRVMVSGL

HEK293 = assay: Cytotoxicity against HEK293 cells expressing human GABA-B B1/B2 receptor gene after 3 hrs by MTS assay; assay type: cell-based; details: hek293, 3 h
Procedure, shortened: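 MTS viability in HEK293 cells stably expressing human GABA-B1/B2 with Cre-luc reporter: about 65000 cells/well plated overnight, treated 3 h at 37 °C, 5% CO2 in Optimem, in triplicate. CellTiter Aqueous One reagent then added for 1.5 h; absorbance read at 490 nm.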

Mus musculus [4] = assay: Anxiolytic activity in high alcohol preferring-2 mouse assessed as reduction of startle response under light and noise condition at 36 mg/kg, ip treated 25 mins prior to test; assay type: functional, organism-based; design: dose 36 mg/kg
Procedure, shortened: (§2)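 HAP2 mice, experimentally naive (16 male, 16 female, 316–332 days old), given compound ip at 10 mL/kg in 10% DMSO/45% (w/v) 2-hydroxypropyl-β-cyclodextrin in water, 25 min before test. Conditioning: 40 trials of 30 s light paired with 0.5 s, 0.8 mA foot shock; test 24 h later. Startle force in grams on noise-alone and light + noise trials, 70–71 dB background; sexes pooled.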

[5] = target: T1, GABA-A receptor; alpha-1/beta-2/gamma-2 (Rattus norvegicus) (UniProt P18508+P62813+P63138); assay: Agonist activity at rat GABA-Aalpha1beta2gamma2 activity expressed in human TSA201 cells assessed as potentiation of 1 uM GABA-induced current amplitude at 100 uM by whole cell voltage-clamp method; assay type: cell-based
Procedure, shortened: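 Modulation test on tsA201 cells expressing rat α1β2γ2s GABA-A receptor under whole-cell voltage clamp at −60 mV, rt: 1 μM GABA applied alone or simultaneously with 100 μM compound; current amplitude normalized, mean ± SE, N = 5 cells.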

[6] = target: T1, GABA-A receptor; alpha-1/beta-2/gamma-2 (Rattus norvegicus); assay: Agonist activity at rat GABA-Aalpha1beta2gamma2 activity expressed in human TSA201 cells assessed as potentiation of 100 uM GABA-induced current amplitude at 100 uM by whole cell voltage-clamp method; assay type: cell-based
Procedure, shortened: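 Same whole-cell clamp setup (rat α1β2γ2s in tsA201, −60 mV, rt): 100 μM GABA, near-saturating, co-applied with 100 μM compound versus GABA alone; normalized current amplitude, mean ± SE, N = 5.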

Mus musculus [7] = assay: Anxiolytic activity in high alcohol preferring-2 mouse assessed as reduction of startle response under noise alone condition at 36 mg/kg, ip treated 25 mins prior to test; assay type: functional, organism-based; design: dose 36 mg/kg; procedure, shortened: as §2
Mus musculus [8] = assay: Anxiolytic activity in high alcohol preferring-2 mouse assessed as reduction of startle response under noise alone condition at 7.5 mg/kg, ip treated 25 mins prior to test; assay type: functional; details: route intraperitoneal
Procedure, shortened: (§3)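 Male and female HAP2 mice (7 of each, 133–142 days old) with prior startle testing, prepulse testing and vehicle or drug injections, followed by a 15-day washout and counterbalancing. Dosed ip (10 mL/kg, distilled water vehicle) 25 min before the test session. Light (30 s, 7 W) was paired with foot shock (0.5 s, 0.8 mA; 40 trials) 24 h earlier. Startle force in grams, sexes pooled, mean ± SEM.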

Mus musculus [9] = assay: Anxiolytic activity in high alcohol preferring-2 mouse assessed as reduction of startle response under light and noise condition at 7.5 mg/kg, ip treated 25 mins prior to test; assay type: functional; details: route intraperitoneal; procedure, shortened: as §3

With CC(C)(C)c1cc(C(C)(C)C)c2c(c1)C(O)(C(F)(F)F)C(=O)O2 (racemic) the Activity (Mus musculus [1]) was “Active”, the Activity (Mus musculus [2]) was “Active” and the EC50 [3] was > 100 µM.
With CC(=O)c1ccc(C(O)C(F)(F)C(=O)C23CC4CC(CC(C4)C2)C3)cc1 (racemic) [listing 1 of 2 here] the EC50 [3] was > 100 µM.
O=C(c1ccc2ccccc2c1)C(F)(F)C(O)C1CCCCC1 (racemic) was tested, and the EC50 [3] was > 100 µM.
In the case of CC(=O)c1ccc(C(O)CC(=O)C23CC4CC(CC(C4)C2)C3)cc1 (racemic), the EC50 (GABA-B receptor) is reported as > 100 µM.
For O=C(C12CC3CC(CC(C3)C1)C2)C(F)(F)C(O)/C=C/c1ccccc1 (racemic), the EC50 [3] was > 100 µM and the EC50 (GABA-B receptor) was 40 µM.
For C/C=C/C=C/C(O)C(F)(F)C(=O)/C=C/CCCC (racemic), the EC50 (GABA-B receptor) was > 100 µM.
For CC1(C)C2CCC(C(O)C(F)(F)C(=O)c3ccc4c(c3)OCO4)C1C2 (racemic), the Activity (HEK293) was “Toxic”.
For CC(=O)c1ccc(C(O)C(F)(F)C(=O)C23CC4CC(CC(C4)C2)C3)cc1 (stereo unspecified), the Activity (HEK293) was “Non-toxic”.
CC(=O)c1ccc(C(O)C(F)(F)C(=O)C23CC4CC(CC(C4)C2)C3)cc1 (racemic) [listing 2 of 2 here] was tested, and the Activity (Mus musculus [4]) was “Active”, the Activity [5] was “inactive” and the Activity [6] was “inactive”. For the same compound, the Activity (Mus musculus [7]) was “Active”.
With C/C=C/C=C/C(O)C(F)(F)C(=O)c1ccc2ccccc2c1 (racemic) the EC50 [3] was > 100 µM.
NCC(CC(=O)O)c1ccc(Cl)cc1 (racemic) [BACLOFEN] was tested, and the EC50 [3] was > 100 µM, the Activity (Mus musculus [8]) was 8.1 g and the Activity (Mus musculus [9]) was 26.3 g.
In the case of COc1ccc(C(O)C(F)(F)C(=O)c2ccc3ccccc3c2)cc1 (racemic), the EC50 [3] is reported as > 100 µM.
With CCC/C=C/C(O)C(F)(F)C(=O)c1ccc2ccccc2c1 (racemic) the EC50 [3] was > 100 µM.
